Series [1] in a line: Antiproliferative activity against human TY82 cells. The series is classed as functional, cell-based.
In the next series the test system is THP-1. In words: Antiproliferative activity against human THP1 cells. The series is classed as functional, cell-based.
The target of series [2] is Bromodomain-containing protein 4 (Homo sapiens, UniProt O60885). In words: Inhibition of BRD4 BD1-BD2 (unknown origin) using tetraacetylated histone peptide as substrate after 2 hrs by alphascreen assay. (Alpha assays give light when donor and acceptor beads are brought close together.)
Series [3] can be described thus: AUCt in rat at 2 mg/kg, iv. Particulars: in vivo. Type of series: ADME, organism-based. A digest of the protocol: (§1)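 Rat pharmacokinetics with single dosing, either intravenous at 2 mg/kg or oral at 5 or 20 mg/kg. AUC is reported both to the last time point (AUCt) and extrapolated to infinity, in ug.hr/mL.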
Series [4] is described as follows: Half life in rat at 2 mg/kg, iv. The series is classed as ADME, organism-based. Particulars: in vivo. A digest of the protocol:
(§2)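 Rat pharmacokinetics with single intravenous (2 mg/kg) or oral (5 or 20 mg/kg) dosing. Terminal half-life is reported in hours.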

The nature of series [5]: Stability in mouse liver microsomes assessed as parent compound remaining after 30 mins. Type of series: ADME, microsome. Particulars: read-out: Stability. The essentials:
(§3)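 Incubated in vitro with mouse, rat or human liver microsomes for 30 minutes. Result expressed as percent of parent compound remaining.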

Series [6] is described as follows: Volume of distribution at steady state in rat at 2 mg/kg, iv. The series is classed as ADME, organism-based. The following applies: in vivo, read-out: Vdss. A digest of the protocol:
(§4)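 Rat pharmacokinetics after a single intravenous dose of 2 mg/kg or oral doses of 5 mg/kg and 20 mg/kg. Reported parameters are Tmax, Cmax, T1/2, AUCt, AUC∞, CL, Vss and F(%). CL, Vss and F come from the intravenous/oral 2 and 5 mg/kg arms.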

Series [7] is described as follows: AUCt in rat at 5 mg/kg, po. Type of series: ADME, organism-based. The following applies: in vivo. A digest of the protocol: as §1
The subject of series [8] is Rattus norvegicus. In words: Cmax in rat at 5 mg/kg, po. Type of series: ADME, organism-based. Set-up: dose 5 mg/kg, route oral. Particulars: in vivo. A digest of the protocol:
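Peak plasma level after single oral dosing in rat at 5 or 20 mg/kg. Cmax is given in mg/mL as printed, with Tmax in hours.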

Series [9] is described as follows: Clearance in rat at 2 mg/kg, iv. The series is classed as ADME, organism-based. Particulars: in vivo.
Series [10] is described as follows: AUCinfinity in rat at 2 mg/kg, iv. The series is classed as ADME, organism-based. Also noted: dose 2 mg/kg, time infinity, route intravenous. The following applies: in vivo. The essentials:
as §1

A short description of series [11]: Stability in rat liver microsomes assessed as parent compound remaining after 30 mins. The series is classed as ADME, microsome. Particulars: read-out: Stability. The essentials: as §3
The subject of series [12] is Rattus norvegicus. The series can be described thus: Tmax in rat at 5 mg/kg, po. Type of series: ADME, organism-based. Particulars: in vivo. A digest of the protocol: as §4
Series [13] in a line: Oral bioavailability in rat at 5 mg/kg. The series is classed as ADME, organism-based. The following applies: in vivo. A digest of the protocol:
as §4

Series [14] relates to Rattus norvegicus. In words: Half life in rat at 5 mg/kg, po. The series is classed as ADME, organism-based. Particulars: in vivo. A digest of the protocol: as §2
Series [15] in a line: Stability in human liver microsomes assessed as parent compound remaining after 30 mins. Type of series: ADME, microsome. Particulars: read-out: Stability. The essentials: as §3
For orientation: Liver microsomes are vesicles of endoplasmic reticulum, rich in cytochrome P450 enzymes.

The subject of series [16] is Rattus norvegicus. The series can be described thus: AUCinfinity in rat at 5 mg/kg, po. Type of series: ADME, organism-based. Also noted: dose 5 mg/kg, time infinity, route oral. The following applies: in vivo. The essentials: as §1

The IC50 is the concentration that gives 50% inhibition. A lower IC50 goes with greater potency in that assay. For the compound `CCOC(=O)NCc1cccc(Nc2nc3ccccc3n3c(C)nnc23)c1`, the IC50 in series [1] was over 10 µM; with THP-1, over 10 µM; in [2] it was 0.16 µM.
As for `CC(C)(C)OC(=O)NCc1cccc(Nc2nc3ccccc3n3c(C(F)(F)F)nnc23)c1`, the IC50 in [2] is over 10 µM.
For `Cc1nnc2c(Nc3cccc(CNC(=O)C(C)(C)C)c3)nc3ccccc3n12`, the IC50 in series [1] is over 10 µM; in series [2] it was 0.097 µM.
With `CCNC(=O)C[C@@H]1N=C(c2ccc(Cl)cc2)c2cc(OC)ccc2-n2c(C)nnc21` [MOLIBRESIB], the IC50 is 0.39 µM in series [1] and 0.29 µM with THP-1.
On to `CC(C)(C)OC(=O)NCc1cccc(Nc2nc3ccccc3n3cnnc23)c1`, for which the concentration for half-maximal inhibition (IC50) in series [2] was over 10 µM.
As to `Cc1nnc2c(Nc3ccc(CNC(=O)OC(C)(C)C)cc3)nc3ccccc3n12`, the IC50 was over 10 µM in series [1] and 2.7 µM in series [2].
As for `Cc1nnc2c(Nc3cccc(CN)c3)nc3ccccc3n12`, the 50% inhibitory concentration (IC50) in [1] is over 10 µM; in series [2], 0.35 µM.
`Cc1nnc2c(Nc3cccc(NC(=O)OC(C)(C)C)c3)nc3ccccc3n12`: the IC50 in series [1] was over 10 µM; in [2] it was 0.12 µM.
Regarding `CC(=O)NCc1cccc(Nc2nc3ccccc3n3c(C)nnc23)c1`, the half-maximal inhibitory concentration (IC50) is over 10 µM in series [1] and 0.53 µM in [2].
The corresponding values for `Cc1nnc2c(Nc3cccc(CNC(=O)OC(C)(C)C)c3)nccn12` are over 10 µM and 1.5 µM.
`CCC(=O)NCc1cccc(Nc2nc3ccccc3n3c(C)nnc23)c1`: the half-inhibitory concentration (IC50) is 7.6 µM in [1] and 0.2 µM in [2].
On to `Cc1nnc2c(Nc3ccc(NC(=O)OC(C)(C)C)cc3)nc3ccccc3n12`, for which the IC50 in series [1] is over 10 µM; in [2], 6.4 µM.
Regarding `CC(C)(C)OC(=O)NCc1cccc(Nc2nc3ccccc3n3c(-c4ccccc4)nnc23)c1`, the IC50 in series [2] is over 10 µM.
`Cc1sc2c(c1C)C(c1ccc(Cl)cc1)=N[C@@H](CC(=O)Nc1ccc(O)cc1)c1nnc(C)n1-2` [BIRABRESIB]: the concentration for half-maximal inhibition (IC50) in series [1] was determined as 0.067 µM; with THP-1 it was 0.033 µM.
What is called AUC(0-t) is the area under the concentration-time curve up to a stated or last time point. Low readings indicate less exposure, high ones more exposure. In general, half-life refers to the time needed for the level to fall by half in the phase considered. Higher therefore signals slow loss. In general, Cmax refers to the peak of the concentration-time curve. Broadly, the clearance is a measure of how efficiently the substance is removed, as volume per time. A high value points to a high capacity for elimination. As a reminder, the AUC(0-inf) is the area under the concentration-time curve extrapolated to infinity. A low value points to low exposure. What is called Tmax is the time at which the peak concentration occurs. Broadly, the bioavailability is the share of a dose that reaches the circulation, judged against a reference dose that is usually intravenous. Low readings indicate poor availability, high ones good availability. What is called AUC is the area under the concentration-time curve, a measure of exposure. Take `Cc1nnc2c(Nc3cccc(CNC(=O)OC(C)(C)C)c3)nc3ccccc3n12`: the exposure AUC(0-t) in series [3] was 4020 ng·h/mL; in series [7], 2110 ng·h/mL. In series [4], this compound had a half-life of 0.72 h. The remaining at 0.5 h in series [5] amounted to 0.12%; in series [11], 0.19%; in series [15] it was 27%. The Vd in [6] was found to be 0.46 L/kg. Further, in the series with Rattus norvegicus [8], the maximum concentration (Cmax) stood at 340 ng/mL. The compound further showed a clearance in series [9] of 8.33 mL/min/kg. This compound also yielded an AUC(0-inf) in series [10] of 4020 ng·h/mL. For the same compound, the IC50 in [1] was 2.5 to 7.1 µM; in the series with THP-1, 3.4 µM; in [2], 0.017 to 0.068 µM. Also, the Tmax in the series with Rattus norvegicus [12] was 3.42 h. The same compound showed a bioavailability in [13] of 20.9%. In addition, in the series with Rattus norvegicus [14], the t1/2 was 3.69 h. In the series on Rattus norvegicus [16], the AUC amounted to 2390 ng·h/mL.
As to `Cc1nnc2c(Nc3cccc(CNC(=O)c4ccccc4)c3)nc3ccccc3n12`, the IC50 in [1] stood at 8.6 µM; in series [2], 0.64 µM.
Take `CCc1nnc2c(Nc3cccc(CNC(=O)OC(C)(C)C)c3)nc3ccccc3n12`: the concentration for half-maximal inhibition (IC50) in [2] is over 10 µM.

These data come from ChEMBL document CHEMBL4043246, “Discovery of novel [1,2,4]triazolo[4,3-a]quinoxaline aminophenyl derivatives as BET inhibitors for cancer treatment” (Bioorg Med Chem Lett, 2017).
